# What was measured:
# Assay type in all cases: functional
# [1] = The compound was tested in vitro for antifungal activity against 10 yeasts.
# In short: (§1)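 Agar dilution on Kimmig's agar with 0.5% glycerol; ATCC or clinical isolates, inocula at 10⁵ cfu/mL. Drugs from 800 μg/mL stock in 50% ethanol, 2-fold serial dilutions 80 to 0.03 μg/mL in plates. Incubated 25 °C, 48 h for yeasts, 120 h for filamentous fungi. Value is geometric mean of MICs (μg/mL); >80 taken as 160, ≤0.03 as 0.03.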
# [2] = The compound was tested in vitro for antifungal activity against 6 filamentous fungi.; in short: as §1
# Candida albicans [3] = assay: In vivo antifungal activity against murine candidosis model after peroral administration with 0.5 mg/kg at various time intervals. (percent protection for 100% mortality with untreated group); conditions: route oral
# In short: (§2)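 Male mice, groups of 10, infected iv with 0.2 mL Candida albicans at (2–8) × 10⁷ cfu/mL. Oral suspension in 1% Tween + 0.2% carboxymethylcellulose in water, given 1, 4 and 24 h post-infection; vehicle controls and a fluconazole group at the same dose. Survival scored on days 1, 2, 3, 5, 7, 9, reported as % surviving on the day untreated, or fluconazole-treated, mortality reached 100%.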
# Candida albicans [4] = assay: In vivo antifungal activity against murine candidosis model after peroral administration with 0.5 mg/kg at various time intervals. (percent protection for 100% mortality with fluconazole-treated group.); conditions: route oral; in short: as §2
Structure (SMILES),MIC [1],MIC [2],Protection (Candida albicans [3]),Protection (Candida albicans [4])
C[C@@H](n1cnc2cc(-c3ccc(-n4ncnn4)cc3)sc2c1=O)[C@](O)(Cn1cncn1)c1ccc(F)cc1F,1.9 µg/mL,> 80 µg/mL,–,–
C[C@@H](NC(=O)c1ccc(-c2cc(C(F)(F)F)nn2C)s1)[C@](O)(Cn1cncn1)c1ccc(F)cc1F,2.3 µg/mL,28 µg/mL,10%,0%
Cc1sc(-c2ccc(Cl)cc2)nc1C(=O)N[C@H](C)[C@](O)(Cn1cncn1)c1ccc(F)cc1F,> 80 µg/mL,> 80 µg/mL,–,–
Cc1nc(-c2ccc(Cl)cc2)oc1C(=O)N[C@H](C)[C@](O)(Cn1cncn1)c1ccc(F)cc1F,3.7 µg/mL,40 µg/mL,40%,0%
C[C@@H](NC(=O)c1cnc(-c2ccc(Cl)cc2)s1)[C@](O)(Cn1cncn1)c1ccc(F)cc1F,0.7 µg/mL,6.3 µg/mL,100%,100%
Cc1nc(-c2ccc(C#N)cc2)sc1C(=O)N[C@H](C)[C@](O)(Cn1cncn1)c1ccccc1F,1.5 µg/mL,5 µg/mL,100%,60%
C[C@@H](NC(=O)c1sc(-c2ccc(Cl)cc2)cc1N)[C@](O)(Cn1cncn1)c1ccc(F)cc1F,0.6 µg/mL,22 µg/mL,0%,0%
Cc1nc(COc2ccc(Cl)cc2)sc1C(=O)N[C@H](C)[C@](O)(Cn1cncn1)c1ccc(F)cc1F,0.6 µg/mL,2.9 µg/mL,30%,0%
C[C@@H](NC(=O)c1ccc(-c2ccc(Cl)cc2)s1)[C@](O)(Cn1cncn1)c1ccc(F)cc1F,0.2 µg/mL,3.5 µg/mL,100%,100%
Cc1nc(-c2ccc(C#N)cc2)sc1C(=O)N[C@H](C)[C@](O)(Cn1cncn1)c1ccc(Cl)cc1Cl,0.4 µg/mL,5 µg/mL,100%,100%
C[C@@H](NC(=O)c1sc(-c2ccc(Cl)cc2)nc1C(F)(F)F)[C@](O)(Cn1cncn1)c1ccc(F)cc1F,2 µg/mL,8.9 µg/mL,100%,<70%
CCC(C)n1ncn(-c2ccc(N3CCN(c4ccc(OC[C@@H]5CO[C@@](Cn6cncn6)(c6ccc(Cl)cc6Cl)O5)cc4)CC3)cc2)c1=O (some centres not stated) [ITRACONAZOLE],5.2 µg/mL,63 µg/mL,0%,0%
C[C@@H](NC(=O)c1sc(-c2ccc(C#N)cc2)nc1C(F)(F)F)[C@](O)(Cn1cncn1)c1ccc(F)cc1F,2.9 µg/mL,28 µg/mL,100%,<50%
Cc1nc(-c2ccc(C(=N)NO)cc2)sc1C(=O)N[C@H](C)[C@](O)(Cn1cncn1)c1ccc(F)cc1F,12 µg/mL,80 µg/mL,0%,0%
Cc1cc(-c2ccc(Cl)cc2)sc1C(=O)N[C@H](C)[C@](O)(Cn1cncn1)c1ccc(F)cc1F,0.3 µg/mL,0.7 µg/mL,100%,20%
Cc1nc(-c2ccccc2)sc1C(=O)N[C@H](C)[C@](O)(Cn1cncn1)c1ccc(F)cc1F,1.4 µg/mL,7.6 µg/mL,30%,0%
Cc1nc(-c2sc(-c3ccc(Cl)cc3)nc2C)sc1C(=O)N[C@H](C)[C@](O)(Cn1cncn1)c1ccc(F)cc1F,1.8 µg/mL,> 80 µg/mL,10%,0%
Cc1c(C(=O)N[C@H](C)[C@](O)(Cn2cncn2)c2ccc(F)cc2F)cnn1C,> 80 µg/mL,> 80 µg/mL,–,–
Cc1nc(-c2ccc(OCC(F)(F)C(F)F)cc2)sc1C(=O)N[C@H](C)[C@](O)(Cn1cncn1)c1ccc(F)cc1F,1.3 µg/mL,2.2 µg/mL,100%,0%
CC(=O)ONC(=N)c1ccc(-c2nc(C)c(C(=O)N[C@H](C)[C@](O)(Cn3cncn3)c3ccc(F)cc3F)s2)cc1,14 µg/mL,45 µg/mL,70%,0%
C[C@@H](NC(=O)c1nnc(-c2ccc(Cl)cc2)o1)[C@](O)(Cn1cncn1)c1ccc(F)cc1F,49 µg/mL,> 80 µg/mL,10%,0%
C[C@@H](NC(=O)c1sc(-c2ccc(C3N=NN=N3)cc2)nc1C(F)(F)F)[C@](O)(Cn1cncn1)c1ccc(F)cc1F,75 µg/mL,> 80 µg/mL,30%,0%
C[C@@H](NC(=O)c1scc(S(=O)(=O)c2ccc(Cl)cc2)c1N)[C@](O)(Cn1cncn1)c1ccc(F)cc1F,1 µg/mL,10 µg/mL,20%,0%

Structure (SMILES),MIC [1],MIC [2],Protection (Candida albicans [3]),Protection (Candida albicans [4])
Cc1nc(-c2ccc(OC(F)(F)F)cc2)sc1C(=O)N[C@H](C)[C@](O)(Cn1cncn1)c1ccc(F)cc1F,1.3 µg/mL,1.6 µg/mL,100%,100%
Cc1nc(-c2ccc(Cl)cc2)sc1C(=O)N[C@H](C)[C@](O)(Cn1cncn1)c1ccc(F)cc1F,0.8 µg/mL,1.2 µg/mL,100%,100%
Cc1nc(Br)sc1C(=O)N[C@H](C)[C@](O)(Cn1cncn1)c1ccc(F)cc1F,4.6 µg/mL,32 µg/mL,–,–
Cc1nc(-c2ccc(C(F)(F)F)cc2)sc1C(=O)N[C@H](C)[C@](O)(Cn1cncn1)c1ccc(F)cc1F,0.9 µg/mL,2.2 µg/mL,100%,100%
C[C@@H](NC(=O)c1nsc(-c2ccc(Cl)cc2)n1)[C@](O)(Cn1cncn1)c1ccc(F)cc1F,1.4 µg/mL,> 80 µg/mL,80%,10%
C[C@@H](NC(=O)c1sc(-c2ccc(C(F)(F)F)cc2)nc1C(F)(F)F)[C@](O)(Cn1cncn1)c1ccc(F)cc1F,1.6 µg/mL,17 µg/mL,90%,<20%
Cc1nc(-c2ccc(F)cc2)sc1C(=O)N[C@H](C)[C@](O)(Cn1cncn1)c1ccc(F)cc1F,1.1 µg/mL,1.8 µg/mL,100%,80%
Cc1nc(-c2ccc(C(N)=O)cc2)sc1C(=O)N[C@H](C)[C@](O)(Cn1cncn1)c1ccc(F)cc1F,20 µg/mL,> 80 µg/mL,0%,0%
Cc1nc(-c2ccc(C#N)cc2)sc1C(=O)N[C@H](C)[C@](O)(Cn1ccnc1)c1ccc(F)cc1F,10 µg/mL,45 µg/mL,70%,0%
Cc1cc(-c2ccc(C#N)cc2)sc1C(=O)N[C@H](C)[C@](O)(Cn1cncn1)c1ccc(F)cc1F,0.7 µg/mL,8.9 µg/mL,100%,70%
C[C@@H](NC(=O)c1ccc(-c2ccc(Cl)cc2)o1)[C@](O)(Cn1cncn1)c1ccc(F)cc1F,1.5 µg/mL,> 80 µg/mL,0%,0%
Cc1nc(-c2ccc(C#N)cc2)sc1C(=O)N(C)[C@H](C)[C@](O)(Cn1cncn1)c1ccc(F)cc1F,0.8 µg/mL,4.5 µg/mL,100%,100%
Cc1nc(-c2ccc(C#N)cc2)sc1C(=O)N[C@H](C)[C@](O)(Cn1cncn1)c1ccc(C(F)(F)F)cc1,2 µg/mL,> 80 µg/mL,0%,0%
Cc1nc(-c2ccc(Cl)cc2)n(C)c1C(=O)N[C@H](C)[C@](O)(Cn1cncn1)c1ccc(F)cc1F,2.6 µg/mL,18 µg/mL,100%,0%
C[C@@H](NC(=O)c1ccc(-c2ccc(C#N)cc2)s1)[C@](O)(Cn1cncn1)c1ccc(F)cc1F,0.8 µg/mL,> 80 µg/mL,100%,100%
Cc1nc(S(=O)(=O)c2ccc(Cl)cc2)sc1C(=O)N[C@H](C)[C@](O)(Cn1cncn1)c1ccc(F)cc1F,7.6 µg/mL,> 80 µg/mL,0%,0%
C[C@@H](n1ncn(-c2ccc(OCC(F)(F)C(F)F)cc2)c1=O)[C@](O)(Cn1cncn1)c1ccc(F)cc1F,2.6 µg/mL,8.9 µg/mL,100%,100%
Cc1nc(C)c(C(=O)N[C@H](C)[C@](O)(Cn2cncn2)c2ccc(F)cc2F)s1,19 µg/mL,> 80 µg/mL,0%,0%
C[C@@H](NC(=O)c1csc(-c2ccc(Cl)cc2)n1)[C@](O)(Cn1cncn1)c1ccc(F)cc1F,4.5 µg/mL,> 80 µg/mL,0%,0%
C[C@@H](NC(=O)c1ccc(-c2ccc(Cl)cc2)cc1)[C@](O)(Cn1cncn1)c1ccc(F)cc1F,0.3 µg/mL,18 µg/mL,100%,100%
C[C@@H](NC(=O)c1ccc(C(F)(F)F)cc1)[C@](O)(Cn1cncn1)c1ccc(F)cc1F,4.6 µg/mL,22 µg/mL,100%,100%
CCCS(=O)(=O)c1csc(C(=O)N[C@H](C)[C@](O)(Cn2cncn2)c2ccc(F)cc2F)c1N,4.4 µg/mL,23 µg/mL,–,–
C[C@@H](NC(=O)c1cnn(-c2ccc(C(F)(F)F)cc2)c1N)[C@](O)(Cn1cncn1)c1ccc(F)cc1F,3.3 µg/mL,28 µg/mL,–,–
